The values below come from ChEMBL document CHEMBL3407499, “Synthesis, QSAR and anticandidal evaluation of 1,2,3-triazoles derived from naturally bioactive scaffolds” (Eur J Med Chem, 2015).

Values after ≈ are worked out from the molar mass of the structure shown. A value given as a limit tells only on which side of the number the result lay.

The first data set relates to Candida albicans. Kind of data set: microbe, parasite or virus in culture. It is filed as functional, organism-based. The following applies: ATCC 90028, 24 h.
`Oc1cccc2cccnc12` [OXYQUINOLINE] displayed an IC50 of 18.5 µg/mL (≈ 127 µM).
The same measure, in the same setting: the same measure for `COc1cc(/C=C/C(=O)O)ccc1O` [FERULATE]: 210 µg/mL (≈ 1080 µM); for `OC(Cn1cncn1)(Cn1cncn1)c1ccc(F)cc1F` [FLUCONAZOLE]: 15.6 µg/mL (≈ 51 µM).
Molecule `C/C=C\c1ccc(O)c(OC)c1` [ISOEUGENOL] registered an IC50 of 83 µg/mL (≈ 505 µM).
The molecule `COc1ccccc1OCc1cn(Cc2ccccc2)nn1` returned an IC50 of 515 µg/mL (≈ 1740 µM).
Same read-out and setting: the same measure for `CC(C)c1ccc(CO)cc1`: 81.5 µg/mL (≈ 542 µM); for `COc1cc(C=O)ccc1OCc1cn(Cc2ccccc2)nn1`: 44.7 µg/mL (≈ 138 µM); for `CC(C)c1ccc(COCc2cn(Cc3ccccc3)nn2)cc1`: 324 µg/mL (≈ 1010 µM).

The next data set relates to Candida albicans. Kind of data set: microbe, parasite or virus in culture. It is filed as functional. Conditions: ATCC 90028, 48 h.
Consider `Oc1cccc2cccnc12` [OXYQUINOLINE], for which the MFC stood at 500 µg/mL (≈ 3440 µM).
Still for that read-out and setting: the same measure for `COc1cc(/C=C/C(=O)O)ccc1O` [FERULATE]: > 1000 µg/mL; for `C/C=C\c1ccc(O)c(OC)c1` [ISOEUGENOL]: 1000 µg/mL (≈ 6090 µM); for `CC(C)c1ccc(CO)cc1`: 1000 µg/mL (≈ 6660 µM).
For `COc1cc(C=O)ccc1OCc1cn(Cc2ccccc2)nn1`, the MFC was > 500 µg/mL.
For the molecule `CC(C)c1ccc(COCc2cn(Cc3ccccc3)nn2)cc1`, the MFC was > 1000 µg/mL.

Another data set deals with Nakaseomyces glabratus. In words: microbe, parasite or virus in culture. The following applies: ATCC 90030, 24 h. It is filed as functional, organism-based.
The molecule `Oc1cccc2cccnc12` [OXYQUINOLINE] gave a 50% inhibitory concentration (IC50) of 13.8 µg/mL (≈ 95.1 µM).
Still for that read-out and setting: next, `COc1cc(/C=C/C(=O)O)ccc1O` [FERULATE]: 617 µg/mL (≈ 3180 µM).
Regarding `OC(Cn1cncn1)(Cn1cncn1)c1ccc(F)cc1F` [FLUCONAZOLE], half-maximal inhibition (IC50) required 7.81 µg/mL (≈ 25.5 µM) and the MIC amounted to 15.6 µg/mL (≈ 51 µM).
For `C/C=C\c1ccc(O)c(OC)c1` [ISOEUGENOL], the midpoint of inhibition, the IC50, lay at 71.6 µg/mL (≈ 436 µM).
The same measure, in the same setting: the same measure for `COc1ccccc1OCc1cn(Cc2ccccc2)nn1`: 370 µg/mL (≈ 1250 µM); for `CC(C)c1ccc(CO)cc1`: 7.09 µg/mL (≈ 47.2 µM).
`COc1cc(C=O)ccc1OCc1cn(Cc2ccccc2)nn1` showed a 50% inhibitory concentration (IC50) of 216 µg/mL (≈ 667 µM).
As to `CC(C)c1ccc(COCc2cn(Cc3ccccc3)nn2)cc1`, the IC50 amounted to 316 µg/mL (≈ 984 µM).

The next data set concerns Nakaseomyces glabratus. Kind of data set: microbe, parasite or virus in culture. In kind it is functional. The following applies: ATCC 90030, 48 h.
With `Oc1cccc2cccnc12` [OXYQUINOLINE], the MFC was found to be 500 µg/mL (≈ 3440 µM).
For the molecule `COc1cc(/C=C/C(=O)O)ccc1O` [FERULATE], the MFC was > 1000 µg/mL.
In turn, `C/C=C\c1ccc(O)c(OC)c1` [ISOEUGENOL] registered an MFC of 500 µg/mL (≈ 3040 µM).
Same read-out and setting: next, `COc1ccccc1OCc1cn(Cc2ccccc2)nn1`: > 1000 µg/mL.
On the same count and under the same terms, the same measure for `CC(C)c1ccc(CO)cc1`: 500 µg/mL (≈ 3330 µM).
The same measure, in the same setting: next, `COc1cc(C=O)ccc1OCc1cn(Cc2ccccc2)nn1`: 500 µg/mL (≈ 1550 µM); `CC(C)c1ccc(COCc2cn(Cc3ccccc3)nn2)cc1`: > 1000 µg/mL.

The test system of another data set is Candida tropicalis. In words: Anticandidal activity against Candida tropicalis ATCC 750 incubated at 37 degC for 24 hrs by broth dilution method. It is filed as functional, organism-based. The following applies: ATCC 750, 24 h. (Dilution methods test growth across graded concentrations, often in twofold steps.)
With `Oc1cccc2cccnc12` [OXYQUINOLINE], 22.9 µg/mL (≈ 158 µM) corresponded to half-maximal inhibition (IC50) and the MIC worked out at 15.6 µg/mL (≈ 108 µM).
`COc1cc(/C=C/C(=O)O)ccc1O` [FERULATE] had an IC50 of 67.6 µg/mL (≈ 348 µM).
`OC(Cn1cncn1)(Cn1cncn1)c1ccc(F)cc1F` [FLUCONAZOLE] yielded an IC50 of 8.55 µg/mL (≈ 27.9 µM) and an MIC of 15.6 µg/mL (≈ 51 µM).
`C/C=C\c1ccc(O)c(OC)c1` [ISOEUGENOL]: half-maximal inhibition (IC50) was put at 128 µg/mL (≈ 778 µM).
Same read-out and setting: next, `COc1ccccc1OCc1cn(Cc2ccccc2)nn1`: 165 µg/mL (≈ 559 µM); `CC(C)c1ccc(CO)cc1`: 44.8 µg/mL (≈ 298 µM).
Same read-out and setting: the same measure for `COc1cc(C=O)ccc1OCc1cn(Cc2ccccc2)nn1`: 92.7 µg/mL (≈ 287 µM); for `CC(C)c1ccc(COCc2cn(Cc3ccccc3)nn2)cc1`: 169 µg/mL (≈ 527 µM).

A further data set relates to Candida tropicalis. Kind of data set: Fungicidal activity against Candida tropicalis ATCC 750 incubated at 37 degC for 48 hrs by broth dilution method. Conditions: ATCC 750, 48 h. In kind it is functional.
`Oc1cccc2cccnc12` [OXYQUINOLINE] showed an MFC of 500 µg/mL (≈ 3440 µM).
Turning to `COc1cc(/C=C/C(=O)O)ccc1O` [FERULATE], the MFC was > 1000 µg/mL.
As to `C/C=C\c1ccc(O)c(OC)c1` [ISOEUGENOL], the MFC stood at 1000 µg/mL (≈ 6090 µM).
Consider `CC(C)c1ccc(CO)cc1`, for which the MFC was found to be 1000 µg/mL (≈ 6660 µM).
The same measure, in the same setting: next, `COc1cc(C=O)ccc1OCc1cn(Cc2ccccc2)nn1`: 500 µg/mL (≈ 1550 µM); `CC(C)c1ccc(COCc2cn(Cc3ccccc3)nn2)cc1`: > 1000 µg/mL.

A further data set relates to Vero. In words: Cytotoxicity against African green monkey Vero cells assessed as reduction in cell viability after 48 hrs by neutral red assay. In kind it is cell-based. Conditions: chlorocebus sabaeus. The method, boiled down: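 Vero (monkey kidney fibroblast) cells seeded at 25,000 cells/well, grown 24 h, then exposed to a range of compound concentrations for 48 h. Viable cells quantified by Neutral Red uptake. IC50 read from dose-response curves. Doxorubicin served as positive cytotoxic control.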
For the molecule `COc1cccc2c1C(=O)c1c(O)c3c(c(O)c1C2=O)C[C@@](O)(C(=O)CO)C[C@@H]3O[C@H]1C[C@H](N)[C@H](O)[C@H](C)O1` [DOXORUBICIN], the IC50 was > 5 µg/mL.

The subject of another data set is Vero. Kind of data set: Cytotoxicity against African green monkey Vero cells assessed as reduction in cell viability up to 10 ug/ml after 48 hrs by neutral red assay. In kind it is cell-based. The following applies: chlorocebus sabaeus.
As to `COc1ccccc1OCc1cn(Cc2ccccc2)nn1`, the Activity result is “Non-toxic”.
On the same count and under the same terms, the same measure for `COc1cc(C=O)ccc1OCc1cn(Cc2ccccc2)nn1`: “Non-toxic”.
For the molecule `CC(C)c1ccc(COCc2cn(Cc3ccccc3)nn2)cc1`, the Activity result is reported as “Non-toxic”.

The subject of the next data set is Nakaseomyces glabratus. Kind of data set: Anticandidal activity against Candida glabrata ATCC 90030 incubated at 37 degC for 24 hrs in presence of 8-((1-Benzyl-1H-1,2,3-triazol-4-yl)methoxy)quinoline by broth micro dilution method. It is filed as functional. The following applies: ATCC 90030, 24 h.
Consider `OC(Cn1cncn1)(Cn1cncn1)c1ccc(F)cc1F` [FLUCONAZOLE], for which the MIC was determined as 3.9 µg/mL.

For another data set, the system named is Candida tropicalis. In words: Anticandidal activity against Candida tropicalis ATCC 750 incubated at 37 degC for 24 hrs in presence of 8-((1-Benzyl-1H-1,2,3-triazol-4-yl)methoxy)quinoline by broth micro dilution method. In kind it is functional. The following applies: ATCC 750, 24 h.
For `OC(Cn1cncn1)(Cn1cncn1)c1ccc(F)cc1F` [FLUCONAZOLE], the MIC came to 3.9 µg/mL.

Tested on in the next data set: not listed separately
Kind of data set: Toxicity in human RBC assessed as induction of hemolysis at 500 ug/ml incubated for 1 hr by spectrophotometry. In kind it is cell-based, Erythrocyte. The following applies: red blood cells (RBC), read-out: Activity. The method, boiled down: (§1)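 Human erythrocyte suspension in PBS, 100 µL added in triplicate to 100 µL compound dilution series in the same buffer, 1 h at 37 °C. Tubes centrifuged 10 min at 2000 rpm and 20 °C, and supernatant A450 measured. Percent hemolysis taken relative to buffer (0%) and 1% Triton X-100 (100%).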
As to `Oc1cccc2cccnc12` [OXYQUINOLINE], the hemolysis at 1 h, 500 ug/ml worked out at 15%.
Same read-out and setting: the same measure for `OC(Cn1cncn1)(Cn1cncn1)c1ccc(F)cc1F` [FLUCONAZOLE]: 68.6%; for `COc1cc(C=O)ccc1OCc1cn(Cc2ccccc2)nn1`: 33.5%.

Tested on in another data set: not listed separately
In words: Toxicity in human RBC assessed as induction of hemolysis at anticandidal IC50 level incubated for 1 hr by spectrophotometry. It is filed as cell-based, Erythrocyte. Conditions: red blood cells (RBC), read-out: Activity. In short, it runs like this:
as §1
On to `Oc1cccc2cccnc12` [OXYQUINOLINE], for which the hemolysis at 1 h is < 5%.
On the same count and under the same terms, next, `COc1cc(C=O)ccc1OCc1cn(Cc2ccccc2)nn1`: < 5%.

A word on the IC50: it is the point on the concentration scale where inhibition reaches its midpoint.
